# Measured values published in ChEMBL document CHEMBL4715791, “Enhancing Therapeutic Efficacy of Cisplatin by Blocking DNA Damage Repair” (ACS Med Chem Lett, 2016).
# Calls of active or inactive are those of the source. The rule behind the calls is not given here.
# What was measured:
# [1] = tested on: HeLa; experiment: Inhibition of PP2A in human HeLa cells assessed as increase in phosphorylated ERK expression level at 2.5 uM measured after 24 hrs by Western blot analysis; type: cell-based
# Summary of the method: (§1)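 HeLa cells exposed 24 h to cisplatin, compound or the combination. P-Akt and P-ERK read by Western blot.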
# [2] = tested on: HeLa; experiment: Inhibition of PP2A in human HeLa cells assessed as enzyme activity at 10 uM measured after 3 hrs in presence of cisplatin by malachite green phosphatase assay relative to control; type: cell-based; parameters: scale not given: the % may be the effect or the level left
# Summary of the method: (§2)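 PP2A activity measured in HeLa cells after 3 h exposure to compound, alone or combined with cisplatin. Activity expressed as % of untreated control.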
# [3] = tested on: HeLa; experiment: Induction of cell cycle arrest in human HeLa cells assessed as accumulation at G2/M phase at 6.8 uM measured after 24 hrs by propidium iodide/RNase staining based flow cytometry (reference value: 10.52 %); type: functional
# [4] = tested on: HeLa; experiment: Inhibition of PP2A in human HeLa cells assessed as enzyme activity at 10 uM measured after 3 hrs by malachite green phosphatase assay relative to control; type: cell-based; parameters: scale not given: the % may be the effect or the level left; summary of the method: as §2
# [5] = tested on: A549; experiment: Anticancer activity against human A549 cells assessed as reduction in cell viability measured after 24 to 72 hrs by MTT assay; type: functional, cell-based; details: time 24-72 hrs
# Summary of the method: (§3)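 MTT viability assay in HeLa and A549 cells, with concentration- and time-dependent exposures.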
# [6] = tested on: U14; experiment: Antitumor activity against mouse U14 cells implanted in Kunming mouse assessed as tumor growth inhibition at 1.5 mg/kg, ip administered on day 2, 5, 8 measured after 2 weeks by caliper method; type: functional, organism-based
# Summary of the method: (§4)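 KM mice bearing subcutaneous U14 mouse cervical cancer xenografts. Groups received saline, cisplatin 5 mg/kg, compound 1.5 mg/kg, or both (1:1 molar ratio). Relative tumor volume followed over about 2 weeks.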
# [7] = tested on: HeLa; experiment: Inhibition of PP2A in human HeLa cells assessed as increase in phosphorylated AKT expression level at 2.5 uM measured after 24 hrs by Western blot analysis; type: cell-based; summary of the method: as §1
# [8] = tested on: HeLa; experiment: Induction of apoptosis in human HeLa cells assessed as early apoptotic cells at 6.8 uM measured after 24 hrs by annexinV-FITC/propidium iodide staining based flow cytometry relative to control; type: functional
# [9] = tested on: HeLa; experiment: Effect on tubulin expression in human HeLa cells at 2.5 uM measured after 24 hrs in presence of cisplatin by DAPI staining based immunofluorescence assay
# [10] = Toxicity in Kunming mouse implanted with mouse U14 cells assessed as reduction in body weight at 1.5 mg/kg, ip administered on day 2, 5, 8 cotreated with cisplatin at 5 mg/kg, ip on day 1, 4, 7 and measured after 2 weeks; type: organism-based; details: in vivo, 336 h
# Summary of the method: (§5)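 U14-xenografted KM mice given saline, cisplatin 5 mg/kg, compound 1.5 mg/kg or both. Body weight monitored as a measure of systemic toxicity.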
# [11] = tested on: U14; experiment: Antitumor activity against mouse U14 cells implanted in Kunming mouse assessed as tumor growth inhibition at 1.5 mg/kg, ip administered on day 2, 5, 8 measured after 1 week by caliper method; type: functional, organism-based; details: time 1.0 weeks; summary of the method: as §4
# [12] = tested on: HeLa; experiment: Induction of cell cycle arrest in human HeLa cells assessed as accumulation at G1 phase at 6.8 uM measured after 24 hrs by propidium iodide/RNase staining based flow cytometry (reference value: 62.27 %); type: functional
# [13] = tested on: HeLa; experiment: Induction of cell cycle arrest in human HeLa cells assessed as accumulation at S phase at 6.8 uM measured after 24 hrs by propidium iodide/RNase staining based flow cytometry (reference value: 27.21 %); type: functional
# [14] = tested on: HeLa; experiment: Anticancer activity against human HeLa cells assessed as reduction in cell viability measured after 24 to 72 hrs by MTT assay; type: functional, cell-based; details: dose 1-100 µM, time 24-72 hrs; summary of the method: as §3
# [15] = tested on: HeLa; experiment: Potentiation of cisplatin-induced apoptosis in human HeLa cells assessed as late apoptotic cells at 6.8 uM measured after 24 hrs in presence of cisplatin by annexinV-FITC/propidium iodide staining based flow cytometry (reference value: 54%); type: functional
# [16] = tested on: A549; experiment: Induction of apoptosis in human A549 cells at 32.7 uM measured after 24 hrs by annexinV-FITC/propidium iodide staining based flow cytometry relative to control; type: functional
# [17] = tested on: A549; experiment: Potentiation of cisplatin-induced cell cycle arrest in human A549 cells assessed as accumulation at G1 phase at 32.7 uM measured after 24 hrs in presence of cisplatin by propidium iodide/RNase staining based flow cytometry (reference value: 42.35%); type: functional
# [18] = tested on: HeLa; experiment: Antagonistic anticancer activity against human HeLa cells assessed as combination index at cisplatin to compound ratio of 1:2 measured after 48 to 72 hrs by MTT based Chou-Talalay method; type: functional; details: time 48-72 hrs
# Summary of the method: (§6)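 Cisplatin and compound given together at fixed molar ratios. Viability read by MTT. Combination index computed at 50% inhibition (CI50); below 1 = synergism, 1 = additivity, above 1 = antagonism. Tested at 24, 48 and 72 h incubation.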
# [19] = tested on: HeLa; experiment: Effect on total Akt expression in human HeLa cells at 2.5 uM measured after 24 hrs by Hoechst staining based immunofluorescence assay; type: functional, cell-based
# [20] = tested on: HeLa; experiment: Inhibition of PP2A in human HeLa cells assessed as increase in phosphorylated Akt expression level at 2.5 uM measured after 24 hrs in presence of cisplatin by Hoechst staining based immunofluorescence assay; type: cell-based
# [21] = tested on: HeLa; experiment: Potentiation of cisplatin-induced cell cycle arrest in human HeLa cells assessed as accumulation at G2/M phase at 6.8 uM measured after 24 hrs in presence of cisplatin by propidium iodide/RNase staining based flow cytometry (reference value: 11.69 %); type: functional
# [22] = Toxicity in Kunming mouse implanted with mouse U14 cells assessed as change in body weight at 1.5 mg/kg, ip administered on day 2, 5, 8; type: organism-based; details: in vivo, 72 h, time 3 day; summary of the method: as §5
# [23] = tested on: HeLa; experiment: Antagonistic anticancer activity against human HeLa cells assessed as combination index at cisplatin to compound ratio of 1:0.3 measured after 48 to 72 hrs by MTT based Chou-Talalay method; type: functional; details: time 48-72 hrs; summary of the method: as §6
# [24] = tested on: HeLa; experiment: Anticancer activity against human HeLa cells assessed as reduction in cell viability at 1 to 100 uM by MTT assay; type: functional, cell-based; details: dose 1-100 µM, time 24-72 hrs, TDE = time-dependent effect
# [25] = tested on: A549; experiment: Induction of cell cycle arrest in human A549 cells assessed as accumulation at G1 phase at 32.7 uM measured after 24 hrs by propidium iodide/RNase staining based flow cytometry (reference value: 60.8 %); type: functional
# [26] = tested on: HeLa; experiment: Effect on tubulin expression in human HeLa cells at 2.5 uM measured after 24 hrs by Hoechst staining based immunofluorescence assay; type: functional, cell-based
# [27] = tested on: HeLa; experiment: Synergistic anticancer activity against human HeLa cells assessed as combination index at cisplatin to compound ratio of 1:0.5 measured after 24 hrs by MTT based Chou-Talalay method; type: functional; summary of the method: as §6
# [28] = tested on: A549; experiment: Induction of cell cycle arrest in human A549 cells assessed as accumulation at S phase at 32.7 uM measured after 24 hrs by propidium iodide/RNase staining based flow cytometry (reference value: 27.5 %); type: functional
# [29] = tested on: HeLa; experiment: Inhibition of PP2A in human HeLa cells assessed as increase in phosphorylated ERK expression level at 2.5 uM measured after 24 hrs in presence of cisplatin by Hoechst staining based immunofluorescence assay; type: cell-based
# [30] = tested on: HeLa; experiment: Inhibition of PP2A in human HeLa cells assessed as increase in phosphorylated Akt expression level at 2.5 uM measured after 24 hrs by Hoechst staining based immunofluorescence assay; type: cell-based
# [31] = tested on: HeLa; experiment: Effect on total ERK level in human HeLa cells at 2.5 uM measured after 24 hrs in presence of cisplatin by Hoechst staining based immunofluorescence assay; type: functional, cell-based
# [32] = tested on: A549; experiment: Induction of cell cycle arrest in human A549 cells assessed as accumulation at G2/M phase at 32.7 uM measured after 24 hrs by propidium iodide/RNase staining based flow cytometry (reference value: 11.7 %); type: functional
# [33] = Potentiation of cisplatin-induced antitumor activity against mouse U14 cells implanted in Kunming mouse assessed as tumor volume at 1.5 mg/kg, ip administered on day 2, 5, 8 cotreated with cisplatin at 5 mg/kg, ip on day 1, 4, 7 and measured at day 10 by caliper method (reference value: 178 +/- 33 mm3); type: functional; details: time 10 day; summary of the method: as §4
# [34] = tested on: A549; experiment: Potentiation of cisplatin-induced cell cycle arrest in human A549 cells assessed as accumulation at S phase at 32.7 uM measured after 24 hrs in presence of cisplatin by propidium iodide/RNase staining based flow cytometry (reference value: 21.52 %); type: functional
# [35] = tested on: HeLa; experiment: Potentiation of cisplatin-induced cell cycle arrest in human HeLa cells assessed as accumulation at S phase at 6.8 uM measured after 24 hrs in presence of cisplatin by propidium iodide/RNase staining based flow cytometry (reference value: 27.18 %); type: functional
# [36] = tested on: HeLa; experiment: Effect on total Akt expression in human HeLa cells at 2.5 uM measured after 24 hrs in presence of cisplatin by Hoechst staining based immunofluorescence assay; type: functional, cell-based
# [37] = tested on: HeLa; experiment: Inhibition of PP2A in human HeLa cells assessed as increase in phosphorylated ERK expression level at 2.5 uM measured after 24 hrs by Hoechst staining based immunofluorescence assay; type: cell-based
# [38] = Toxicity in Kunming mouse implanted with mouse U14 cells assessed as reduction in body weight at 1.5 mg/kg, ip administered on day 2, 5, 8 cotreated with cisplatin at 5 mg/kg, ip on day 1, 4, 7 and measured after 1 week; type: organism-based; details: in vivo, 168 h, time 1 weeks; summary of the method: as §5
# [39] = tested on: HeLa; experiment: Potentiation of cisplatin-induced cell cycle arrest in human HeLa cells assessed as accumulation at G1 phase at 6.8 uM measured after 24 hrs in presence of cisplatin by propidium iodide/RNase staining based flow cytometry (reference value: 61.13 %); type: functional
# [40] = tested on: HeLa; experiment: Potentiation of cisplatin-induced apoptosis in human HeLa cells assessed as early apoptotic cells at 6.8 uM measured after 24 hrs in presence of cisplatin by annexinV-FITC/propidium iodide staining based flow cytometry (reference value: 4.8%); type: functional
# [41] = tested on: A549; experiment: Potentiation of cisplatin-induced apoptosis in human A549 cells at 32.7 uM measured after 24 hrs in presence of cisplatin by annexinV-FITC/propidium iodide staining based flow cytometry (reference value: 36.9%); type: functional
# [42] = tested on: A549; experiment: Potentiation of cisplatin-induced cell cycle arrest in human A549 cells assessed as accumulation at G2/M phase at 32.7 uM measured after 24 hrs in presence of cisplatin by propidium iodide/RNase staining based flow cytometry (reference value: 36.13 %); type: functional
# [43] = tested on: HeLa; experiment: Effect on total ERK level in human HeLa cells at 2.5 uM measured after 24 hrs by Hoechst staining based immunofluorescence assay; type: functional, cell-based
# [44] = tested on: A549; experiment: Synergistic anticancer activity against human A549 cells assessed as combination index at cisplatin:compound ratio of 1:0.5 to 1:3 measured after 24 hrs in presence of cisplatin by MTT based Chou-Talalay method; type: functional; summary of the method: as §6
# [45] = tested on: HeLa; experiment: Synergistic anticancer activity against human HeLa cells assessed as combination index at cisplatin to compound ratio of 1:1 measured after 24 to 72 hrs by MTT based Chou-Talalay method; type: functional; details: time 24-72 hrs; summary of the method: as §6
# [46] = tested on: HeLa; experiment: Induction of apoptosis in human HeLa cells assessed as late apoptotic cells at 6.8 uM measured after 24 hrs by annexinV-FITC/propidium iodide staining based flow cytometry relative to control; type: functional
compound,measurement,setting,value
CC(C)(C)OC(=O)N1CCN(C(=O)C2C3CCC(O3)C2C(=O)O)CC1 (stereo unspecified),inhibition,[1],Active
same,Activity,[2],86%
same,Activity,[3],23.28%
same,Activity,[4],78.5%
same,Activity,[5],Active
same,growth inhibition (GI),[6],Active
same,inhibition,[7],Active
same,Activity,[8],5.4%
same,Activity,[9],inactive
same,Activity,[10],Non-Toxic
same,growth inhibition (GI),[11],inactive
same,Activity,[12],42.51%
same,Activity,[13],34.21%
same,Activity,[14],Dose-dependent effect
same,Activity,[15],64.1%
same,Activity,[16],35.5%
same,Activity,[17],38.95%
same,CI50,[18],>1
same,Activity,[19],inactive
same,inhibition,[20],Active
same,Activity,[21],31.46%
same,Activity,[22],Toxic
same,CI50,[23],>1
same,Activity,[24],Tde
same,Activity,[25],52.07%
same,Activity,[26],inactive
same,CI50,[27],<1
same,Activity,[28],36.61%
same,inhibition,[29],Active
same,inhibition,[30],Active
same,Activity,[31],inactive
same,Activity,[32],11.32%
same,Activity,[33],97 mm3
same,Activity,[34],45.71%
same,Activity,[35],27.87%
same,Activity,[36],inactive
same,inhibition,[37],Active
same,Activity,[38],Toxic
same,Activity,[39],40.67%
same,Activity,[40],6.4%
same,Activity,[41],41.5%
same,Activity,[42],15.34%
same,Activity,[43],inactive
same,CI50,[44],<1
same,CI50,[45],<1
same,Activity,[46],21.8%
